pEC50: −log10 of the molar value.

Series [1] in a line: Cytotoxicity in human TZM assessed as reduction in cell viability incubated for 5 days by MTT assay. The series is classed as cell-based. The following applies: TZM cells, time 5 day. In a few lines:
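Uninfected TZM-bl cells were exposed to compound in parallel with the HIV-1 NL4-3 antiviral assay. CC50 is the concentration that cuts viability by 50%. Each compound was run in at least triplicate, and values were averaged from at least four independent experiments.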
For orientation: Tetrazolium assays rely on reduction of a dye to a coloured formazan, in cell work by metabolically active cells.

Series [2] can be described thus: Selectivity index, ratio of CC50 for cytotoxicity in mock-infected human MT4 cells assessed as reduction in cell viability incubated for 5 days by MTT to EC50 for inhibition of reverse transcriptase K103N/Y181C double mutant/nucleocapsid protein 7 in HIV1 RES056 infected in human MT4 cells assessed as protection against virus-induced cytopathic effect incubated for 5 days by MTT assay. The following applies: time 5 day, read-out: Ratio CC50/EC50. It is filed as toxicity, cell-based. In a few lines: (§1)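 MT-4 cells infected with HIV-1 IIIB (wild type) or RES056 (K103N/Y181C RT double mutant); 5-day incubation; viability by MTT. EC50 is the concentration giving 50% protection against virus-induced cytotoxicity. CC50 is the concentration cutting viability of mock-infected cultures by 50%. SI is CC50/EC50. Fold resistance is EC50 mutant/EC50 wild type.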

Series [3] in a line: Inhibition of reverse transcriptase/nucleocapsid protein 7 in wild type HIV1 3B infected in human MT4 cells assessed as protection against virus-induced cytopathic effect incubated for 5 days by MTT assay. It is filed as cell-based. The following applies: Human immunodeficiency virus 1, 3B, MT4, 120 h. In a few lines: as §1
Background: Damage to the host cells serves as the signal in cytopathic effect assays.

In series [4] the test system is Human immunodeficiency virus 1. The series can be described thus: Fold resistance, ratio of EC50 for inhibition of reverse transcriptase K103N/Y181C double mutant/nucleocapsid protein 7 in HIV1 RES056 infected in human MT4 cells assessed as protection against virus-induced cytopathic effect incubated for 5 days by MTT assay to EC50 for reverse transcriptase/nucleocapsid protein 7 in wild type HIV1 3B infected in human MT4 cells assessed as protection against virus-induced cytopathic effect incubated for 5 days by MTT assay. The following applies: time 5.0 day. It is filed as cell-based. In a few lines: as §1

Series [5] can be described thus: Prodrug conversion in human plasma assessed as […] measured after 10 mins at 37 degree C by LC-MS/MS analysis. The series is classed as ADME, cell-free. In a few lines:
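Prodrug incubated in human plasma (pH 7.4 ± 0.1) at 37 °C for 1 h. Remaining prodrug and formed MT and AZT measured by LC-MS/MS, in triplicate at each time point. Decrease in prodrug plotted against MT formed over the first 10 min with a linear fit.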

Series [6] is described as follows: Selectivity index, ratio of CC50 for cytotoxicity in mock-infected human MT4 cells assessed as reduction in cell viability incubated for 5 days by MTT to EC50 for inhibition of reverse transcriptase/nucleocapsid protein 7 in wild type HIV1 3B infected in human MT4 cells assessed as protection against virus-induced cytopathic effect incubated for 5 days by MTT assay. It is filed as toxicity, cell-based. The settings on record: time 5 day, read-out: Ratio CC50/EC50. In a few lines:
as §1

Series [7] can be described thus: Inhibition of nucleocapsid protein 7/reverse transcriptase K103N/Y181C double mutant in HIV1 RES056 infected in human MT4 cells assessed as protection against virus-induced cytopathic effect incubated for 5 days by MTT assay. It is filed as cell-based. The settings on record: Human immunodeficiency virus 1, RES056, MT4, 120 h. In a few lines: as §1
Series [8] can be described thus: Cytotoxicity in mock-infected human MT4 assessed as reduction in cell viability incubated for 5 days by MTT assay. The series is classed as cell-based. The following applies: mock-infected MT4 cells, time 5 day. In a few lines:
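Mock-infected MT-4 cultures were run alongside the HIV-1 IIIB and RES056 (K103N/Y181C) protection assays and incubated for 5 days. Viability was read by MTT. CC50 is the concentration that cuts viability of the mock-infected cultures by 50%.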

Series [9] is described as follows: Selectivity index, ratio of CC50 for cytotoxicity in human TZM-bl assessed as reduction in cell viability incubated for 5 days by MTT to EC50 for inhibition of reverse transcriptase/nucleocapsid protein 7 in wild type HIV1 NL4-3 infected in human TZM-bl cells assessed as protection against virus-induced cytopathic effect incubated for 5 days by MTT assay. The series is classed as toxicity, cell-based. The following applies: time 5 day, read-out: Ratio CC50/EC50.

The nature of series [10]: Inhibition of reverse transcriptase/nucleocapsid protein 7 in wild type HIV1 NL4-3 infected in human TZM-bl cells assessed as protection against virus-induced cytopathic effect incubated for 5 days by MTT assay. The series is classed as cell-based. The following applies: Human immunodeficiency virus 1, NL4-3, TZM-bl, 120 h.
A short description of series [11]: Prodrug conversion in human plasma assessed as enzyme-mediated drug hydrolysis measured after 10 mins at 37 degree C by LC-MS/MS analysis.

With `Cc1cn([C@H]2C[C@H](N=[N+]=[N-])[C@@H](COC(=O)CCCCC(=O)OCSc3ccccc3CNCCC(N)=O)O2)c(=O)[nH]c1=O`, the cytotoxic concentration (CC50) (in general, the concentration that lowers cell viability or growth by half) at 120 h in series [1] is > 1580 nM; in series [8] it was > 198 µM. Further, the values for the selectivity ratio at 120 h in [2], in series [6] and in series [9] were > 149, > 4660 and > 4.76, respectively. Moreover, the negative-log EC50 (pEC50) (commonly the negative decadic logarithm of the EC50, by convention in mol/L) in [3] was 7.38; in series [7], 5.88; in series [10], 6.51. Moreover, the Ratio EC50 in series [4] turned out to be 31.6. The Drug metabolism entry is given as “Metabolite_Detected” in series [5] and 100% in series [11].

Turning to `NC(=O)CCNC(=O)c1ccccc1S`, the half-maximal cytotoxic concentration (CC50) at 120 h amounted to 82500 nM in series [1] and 332 µM in [8]. Further, the selectivity ratio at 120 h in series [2] was 41.9; in series [6], 63; in series [9], > 34.9. For the same molecule, the pEC50 was 5.28 in series [3], 5.10 in series [7] and 5.63 in [10]. For the same molecule, the Ratio EC50 in [4] stood at 1.5.

On to `Cc1cn([C@H]2C[C@H](N=[N+]=[N-])[C@@H](COC(=O)CCC(=O)OCSc3ccccc3C(=O)NCCC(N)=O)O2)c(=O)[nH]c1=O`, for which the half-maximal cytotoxic concentration (CC50) at 120 h is > 1660 nM in series [1] and 124 µM in [8].

`Cc1cn([C@H]2C[C@H](N=[N+]=[N-])[C@@H](CO)O2)c(=O)[nH]c1=O` [ZIDOVUDINE]: the CC50 at 120 h in series [1] is > 374 nM; in series [8] it was > 7.48 µM. Further, the selectivity ratio at 120 h in [2] is > 6.25; in series [6], > 645; in series [9], > 23.4. The negative-log EC50 (pEC50) in series [3] was 7.96; in series [7] it was 5.92; in [10], 7.80.

In the case of `Cc1cn([C@H]2C[C@H](N=[N+]=[N-])[C@@H](COC(=O)CC(C)CC(=O)OCSc3ccccc3C(=O)NCCC(N)=O)O2)c(=O)[nH]c1=O` (stereo partly specified), the CC50 at 120 h in [1] is > 1580 nM; in series [8], > 198 µM.

For `Cc1cn([C@H]2C[C@H](N=[N+]=[N-])[C@@H](COC(=O)CC(C)(C)CC(=O)OCSc3ccccc3C(=O)NCCC(N)=O)O2)c(=O)[nH]c1=O`, the cytotoxic concentration (CC50) at 120 h is > 1550 nM in [1] and > 194 µM in [8].

`Cc1cn([C@H]2C[C@H](N=[N+]=[N-])[C@@H](COC(=O)CCCC(=O)OCSc3ccccc3C(=O)NCCC(N)=O)O2)c(=O)[nH]c1=O`: the figures for the CC50 at 120 h in series [1] and in [8] were > 1620 nM and > 202 µM, respectively.
